Active and inactive are the calls of the source. The rule behind the calls is not given here.
Key:
[1] = Antioxidant activity assessed as superoxide radical scavenging activity; format: functional
Summary of the method: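 Non-cellular assay; superoxide generated by oxidation of 50 µM hypoxanthine with 12 mU xanthine oxidase. Scavenging followed as the rate of nitroblue tetrazolium reduction to formazan. SC50 taken from dose-dependent curves of serial dilutions; superoxide dismutase as standard inhibitor.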

RAW264.7 [2] = experiment: Effect on inflammatory mediators in LPS-stimulated mouse RAW264.7 cells assessed as TNF-alpha accumulation at 20% IC50 after 24 hrs by ELISA; format: functional
RAW264.7 [3] = experiment: Cytotoxicity against mouse RAW264.7 cells assessed as cell viability after 24 hrs by MTT assay; format: cell-based; conditions: RAW264.7, 24 h, in the assay text read “MTT assay” for “ultra gel clot assay”
Summary of the method: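 RAW 264.7 macrophages (5×10^4 cells/well) exposed 24 h at 37 °C to a range of compound concentrations, then read by MTT reduction to formazan, solubilised in acidic isopropanol. Viability expressed as mean % of untreated cells (n = 4); 1000 U/ml M-CSF as positive control. IC50 derived.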

RAW264.7 [4] = experiment: Effect on inflammatory mediators in mouse RAW264.7 cells assessed as PGE2 accumulation at 20% IC50 after 24 hrs by ELISA; format: functional
RAW264.7 [5] = experiment: Effect on inflammatory mediators in mouse RAW264.7 cells assessed as 5-LO accumulation at 20% IC50 after 24 hrs by dot immunoblotting; format: functional
Summary of the method: (§1)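 20 µg lysate protein dot-blotted, probed with anti-mouse COX-2 or 5-LO, detected by HRP/OPD and normalised to β-actin.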

RAW264.7 [6] = experiment: Effect on inflammatory mediators in LPS-stimulated mouse RAW264.7 cells assessed as nitrite accumulation at 20% IC50 after 24 hrs by Griess assay; format: functional
RAW264.7 [7] = experiment: Effect on inflammatory mediators in LPS-stimulated mouse RAW264.7 cells assessed as COX-2 accumulation at 20% IC50 after 24 hrs by dot immunoblotting; format: functional; summary of the method: as §1
RAW264.7 [8] = experiment: Effect on inflammatory mediators in mouse RAW264.7 cells assessed as TNF-alpha accumulation at 20% IC50 after 24 hrs by ELISA; format: functional
RAW264.7 [9] = experiment: Effect on inflammatory mediators in LPS-stimulated mouse RAW264.7 cells assessed as 5-LO accumulation at 20% IC50 after 24 hrs by dot immunoblotting; format: functional; summary of the method: as §1
[10] = Peroxyl radical scavenging activity assessed as trolox equivalents at 1 uM by ORAC assay
Summary of the method: (§2)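 β-Phycoerythrin fluorescence decay followed kinetically for 2 h at 37 °C with 1 µM compound, against peroxyl and hydroxyl radicals. One ORAC unit = net protection given by 1.0 µM Trolox.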

[11] = Hydroxyl radical scavenging activity assessed as trolox equivalents at 1 uM by ORAC assay; format: functional; summary of the method: as §2
RAW264.7 [12] = experiment: Effect on inflammatory mediators in LPS-stimulated mouse RAW264.7 cells assessed as PGE2 accumulation at 20% IC50 after 24 hrs by ELISA; format: functional
RAW264.7 [13] = experiment: Effect on inflammatory mediators in mouse RAW264.7 cells assessed as COX-2 accumulation at 20% IC50 after 24 hrs by dot immunoblotting; format: functional; summary of the method: as §1
RAW264.7 [14] = experiment: Effect on inflammatory mediators in mouse RAW264.7 cells assessed as nitrite accumulation at 20% IC50 after 24 hrs by Griess assay; format: functional
RAW264.7 [15] = experiment: Effect on inflammatory mediators in mouse RAW264.7 cells assessed as 5-LO accumulation at 20 uM after 24 hrs by dot immunoblotting; format: functional
Summary of the method: (§3)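 Cells treated 24 h with 20 µM compound, with or without LPS (1 µg/ml). 20 µg soluble lysate protein dot-blotted onto nitrocellulose and probed with rabbit anti-mouse COX-2 or 5-LO, HRP anti-rabbit secondary and OPD colour. Intensity normalised to β-actin dots; four repeats.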

RAW264.7 [16] = experiment: Effect on inflammatory mediators in LPS-stimulated mouse RAW264.7 cells assessed as COX-2 accumulation at 20 uM after 24 hrs by dot immunoblotting; format: functional; summary of the method: as §3
RAW264.7 [17] = experiment: Effect on inflammatory mediators in LPS-stimulated mouse RAW264.7 cells assessed as TNF-alpha accumulation at 20 uM after 24 hrs by ELISA; format: functional
Summary of the method: (§4)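 RAW 264.7 given 20 µM compound for 24 h, alone or together with LPS at 1 µg/ml. TNF-α and PGE2 in harvested supernatants quantified with commercial ELISA kits per manufacturer; four repeats, means reported.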

RAW264.7 [18] = experiment: Induction of phagocytosis in mouse RAW264.7 cells assessed as phagocytic activity against FITC-zymosan after 1 hr by fluorimetry; format: functional, cell-based
Summary of the method: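 Cells at 1×10^5/well in phenol red-free RPMI-1640 rested 24 h, then given compound for 1 h. FITC-zymosan added for a further 1 h; cells washed three times and lysed with Triton X-100. Fluorescence read at 485/530 nm and expressed relative to untreated cells (100%).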

RAW264.7 [19] = experiment: Effect on inflammatory mediators in LPS-stimulated mouse RAW264.7 cells assessed as 5-LO accumulation at 20 uM after 24 hrs by dot immunoblotting; format: functional; summary of the method: as §3
RAW264.7 [20] = experiment: Effect on inflammatory mediators in mouse RAW264.7 cells assessed as nitrite accumulation at 20 uM after 24 hrs by Griess assay; format: functional
Summary of the method: (§5)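 Cells in phenol red-free RPMI-1640 with 10% FBS treated 24 h with 20 µM compound, with or without LPS (1 µg/ml). Supernatant mixed 1:1 with Griess reagent for 10 min, A550 read against a sodium nitrite standard curve, then normalised to BCA protein.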

RAW264.7 [21] = experiment: Effect on inflammatory mediators in mouse RAW264.7 cells assessed as COX-2 accumulation at 20 uM after 24 hrs by dot immunoblotting; format: functional; summary of the method: as §3
RAW264.7 [22] = experiment: Effect on inflammatory mediators in LPS-stimulated mouse RAW264.7 cells assessed as nitrite accumulation at 20 uM after 24 hrs by Griess assay; format: functional; summary of the method: as §5
RAW264.7 [23] = experiment: Effect on mouse RAW264.7 cell function assessed as FITC-LPS binding to macrophage after 15 mins by fluorimetry; format: functional, cell-based
Summary of the method: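 5×10^5 RAW 264.7 cells pre-incubated 15 min at 37 °C with compound in RPMI-1640 plus 10% FBS as the CD14/LBP source. FITC-LPS (200 ng/ml) then added for 1 h. After PBS wash, fluorescence read at ex 485/em 530 nm and median fluorescence intensity reported.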

RAW264.7 [24] = experiment: Effect on inflammatory mediators in mouse RAW264.7 cells assessed as TNF-alpha accumulation at 20 uM after 24 hrs by ELISA; format: functional; summary of the method: as §4
RAW264.7 [25] = experiment: Effect on inflammatory mediators in LPS-stimulated mouse RAW264.7 cells assessed as PGE2 accumulation at 20 uM after 24 hrs by ELISA; format: functional; summary of the method: as §4
RAW264.7 [26] = experiment: Effect on inflammatory mediators in mouse RAW264.7 cells assessed as PGE2 accumulation at 20 uM after 24 hrs by ELISA; format: functional; summary of the method: as §4

SMILES	SC50 [1]	IC50 (RAW264.7 [3])	Activity [10]	Activity [11]	Activity (RAW264.7 [15])	Activity (RAW264.7 [16])	Activity (RAW264.7 [17])	Activity (RAW264.7 [18])	Activity (RAW264.7 [19])	Activity (RAW264.7 [20])	Activity (RAW264.7 [21])	Activity (RAW264.7 [22])	Activity (RAW264.7 [23])	Activity (RAW264.7 [24])	Activity (RAW264.7 [25])	Activity (RAW264.7 [26])	other results
CC(C)c1ccc(-c2cc(-c3ccc4c(c3)CCCC4)nc(OCC(=O)NN)c2C#N)cc1	42.5 µg/mL	27.7 µM	0.81	0.99	–	–	–	–	–	–	–	–	–	–	–	–	Activity (RAW264.7 [2]): 5754.5 pg; Activity (RAW264.7 [4]): 43.6 pg; Activity (RAW264.7 [5]): 33.12%; Activity (RAW264.7 [6]): 596.4 nmol; Activity (RAW264.7 [7]): 92.6%; Activity (RAW264.7 [8]): 1364.75 pg; Activity (RAW264.7 [9]): 91.8%; Activity (RAW264.7 [12]): 3405.5 pg; Activity (RAW264.7 [13]): 63.1%; Activity (RAW264.7 [14]): 440.24 nmol
COc1ccc(-c2cc(-c3ccc4c(c3)CCCC4)nc(OCC(=O)NCc3ccccc3)c2C#N)cc1OC	19.9 µg/mL	–	3.56	2.31	18.9%	73.3%	854.16 pg	inactive	77.4%	26.65 nmol	23.7%	155.25 nmol	inactive	116.8 pg	2018.96 pg	53.1 pg	–
CC(C)c1ccc(-c2cc(-c3ccc4c(c3)CCCC4)nc3[nH]nc(N)c23)cc1	21.9 µg/mL	> 50 µM	2.45	2.28	–	–	1925.78 pg	Active	–	5.62 nmol	–	62.42 nmol	Active	105.6 pg	2974.23 pg	32.21 pg	–
N#Cc1c(-c2c[nH]c3ccccc23)cc(-c2ccc3c(c2)CCCC3)[nH]c1=O	78.5 µg/mL	> 100 µM	0.35	0.21	23.5%	82.4%	5100.15 pg	Active	82.3%	16.25 nmol	16.3%	505.75 nmol	–	88.44 pg	3210.3 pg	32.63 pg	–
N#Cc1c(-c2c[nH]c3ccccc23)cc(-c2ccc3c(c2)CCCC3)[nH]c1=S	4.22 µg/mL	> 100 µM	6.13	4.2	23.8%	59.8%	4925.35 pg	–	69.4%	15.5 nmol	28.1%	480.05 nmol	–	75.4 pg	3005.3 pg	49.82 pg	–
CC(C)c1ccc(-c2cc(-c3ccc4c(c3)CCCC4)nc(NCc3ccccc3)c2C#N)cc1	77.6 µg/mL	> 50 µM	1.34	1.01	29.8%	97.3%	6325.08 pg	–	88.7%	614.63 nmol	53.2%	922.5 nmol	inactive	1890.16 pg	3222.55 pg	48.3 pg	–
CC(C)c1ccc(-c2cc(-c3ccc4c(c3)CCCC4)[nH]c(=S)c2C#N)cc1	10.2 µg/mL	> 100 µM	4.32	5.41	14.2%	36.7%	1458.16 pg	Active	31.6%	12.66 nmol	18.2%	25.58 nmol	Active	101.5 pg	1843.42 pg	41.84 pg	–
COc1ccc(-c2cc(-c3ccc4c(c3)CCCC4)nc(OCC(=O)NN)c2C#N)cc1OC	8.67 µg/mL	3.1 µM	5.12	5.84	13.8%	71.3%	4924.22 pg	–	83.2%	1.34 nmol	10.2%	78.54 nmol	–	124.68 pg	3111.94 pg	25.6 pg	–
CC(C)c1ccc(-c2cc(-c3ccc4c(c3)CCCC4)[nH]c(=O)c2C#N)cc1	85.4 µg/mL	> 100 µM	0.75	0.92	20.3%	42.7%	1255.6 pg	Active	25.1%	8.51 nmol	21.4%	32.55 nmol	Active	91.67 pg	2105.3 pg	40.13 pg	–
COc1ccc(-c2cc(-c3ccc4c(c3)CCCC4)[nH]c(=O)c2C#N)cc1OC	> 100 µg/mL	> 100 µM	0.41	0.54	15.8%	76.3%	3860.25 pg	–	92.1%	14.8 nmol	14.6%	355.78 nmol	–	69.56 pg	3120.45 pg	30.35 pg	–
COc1ccc(-c2cc(-c3ccc4c(c3)CCCC4)nc(Cl)c2C#N)cc1OC	87.9 µg/mL	> 50 µM	0.61	0.35	25.3%	88.7%	5716.66 pg	inactive	84.5%	512.35 nmol	36.6%	766.85 nmol	inactive	810.75 pg	3325.87 pg	38.33 pg	–
COc1ccc(-c2cc(-c3ccc4c(c3)CCCC4)nc3[nH]nc(N)c23)cc1OC	> 100 µg/mL	> 50 µM	1.92	5.85	24%	63.7%	4185.85 pg	–	81.8%	10.53 nmol	15.7%	145.67 nmol	–	94.88 pg	3415.23 pg	28.6 pg	–
